Source: ChEMBL document CHEMBL3351584, “Binding mode and potency of N-indolyloxopyridinyl-4-aminopropanyl-based inhibitors targeting Trypanosoma cruzi CYP51” (J Med Chem, 2014)

Key:
Format in all cases: ADME, organism-based
[1] = AUClast in Swiss Webster mouse at 25 mg/kg, po administered as single dose by LC-MS/MS method; design: dose 25 mg/kg, route oral, time 0 - last; settings: plasma
How it was run: (§1)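 Eight-week-old female Swiss Webster mice (n = 3 per compound) given one oral gavage dose of 25 mg/kg, formulated at 5 mg/mL in 20% Kolliphor/80% water. Plasma sampled at about 0.25, 0.5, 1, 2, 4, 6, 8, 12 and 24 h, precipitated with 5× v/v acetonitrile, filtered 0.2 μm and quantified by LC–MS/MS. Parameters calculated from plasma concentration–time curves, averaged over three mice.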

Mus musculus = test: Volume of distribution in Swiss Webster mouse at 25 mg/kg, po administered as single dose by LC-MS/MS method; design: dose 25 mg/kg, route oral; settings: in vivo; how it was run: as §1
[2] = Cmax in Swiss Webster mouse at 25 mg/kg, po administered as single dose by LC-MS/MS method; design: dose 25 mg/kg, route oral; settings: in vivo; how it was run: as §1
[3] = Tmax in Swiss Webster mouse at 25 mg/kg, po administered as single dose by LC-MS/MS method; design: dose 25 mg/kg, route oral; settings: in vivo; how it was run: as §1
Homo sapiens = species: Homo sapiens; test: Volume of distribution in human; settings: in vivo

AUC(0-t) [1] [µM·h]	Vd (Mus musculus) [L/kg]	Cmax [2] [nM]	Tmax [3] [h]	SMILES	Vd (Homo sapiens) [L/kg]
22.5	3.97	1850	4.67	O=C(N[C@H](Cc1c[nH]c2ccccc12)C(=O)Nc1ccncc1)c1ccc(N2CCN(c3cc(Cl)cc(Cl)c3)CC2)cc1F	
19	3.44	1800	3.33	Cc1ccc(Cl)cc1N1CCN(c2ccc(C(=O)N[C@H](Cc3c[nH]c4ccccc34)C(=O)Nc3ccncc3)c(F)c2)CC1	
				CC[C@@H]([C@H](C)O)n1ncn(-c2ccc(N3CCN(c4ccc(OC[C@@H]5CO[C@@](Cn6cncn6)(c6ccc(F)cc6F)C5)cc4)CC3)cc2)c1=O [POSACONAZOLE]	5
